Results as given in ChEMBL document CHEMBL1140221, “Novel naphthalene-N-sulfonyl-D-glutamic acid derivatives as inhibitors of MurD, a key peptidoglycan biosynthesis enzyme” (J Med Chem, 2008).

System: Escherichia coli
Assay: Inhibition of Escherichia coli MurD assessed as residual activity at 1 mM
Summary of the method: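 Radiolabel MurD assay: E. coli enzyme, 25 µM UMA plus 25 µM D-[14C]Glu, Tris-HCl pH 8.6, MgCl2, 5% DMSO, compound at 1 mM; 30 min at 37 °C, acid-quenched, reverse-phase HPLC with radioactivity detection. Activity expressed relative to an inhibitor-free assay; mean of two independent experiments.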

Row | Activity | SMILES
1 | 79% | CC(=O)Nc1ccc(S(=O)(=O)N[C@H](CCC(=O)O)C(=O)O)cc1
2 | 92% | O=C(O)CC[C@@H](NC(=O)CN1C(=O)c2ccccc2C1=O)C(=O)O
3 | 86% | O=C(O)CC[C@@H](NS(=O)(=O)Cc1ccc(F)cc1Cl)C(=O)O
4 | 76% | O=C(O)CC[C@@H](NC(=O)COc1ccc2ccccc2c1)C(=O)O
5 | 81% | O=C(O)CC[C@@H](NC(=O)CCc1cccc(O)c1)C(=O)O
6 | 84% | O=C(O)CC[C@@H](NS(=O)(=O)Cc1ccccc1)C(=O)O
7 | 43% | O=C(O)CC[C@@H](NS(=O)(=O)c1ccc(-c2ccccc2)cc1)C(=O)O
8 | 66% | Cc1ccc(S(=O)(=O)N[C@H](CCC(=O)O)C(=O)O)cc1
9 | 35% | O=C(O)CC[C@@H](NS(=O)(=O)c1ccc2ccccc2c1)C(=O)O
10 | 91% | O=C(O)CC[C@@H](NC(=O)/C=C/c1ccccc1)C(=O)O
11 | 75% | C[C@@H](CS(=O)(=O)N[C@H](CCC(=O)O)C(=O)O)S(=O)(=O)c1ccc2ccccc2c1
12 | 54% | O=C(O)CC[C@@H](NC(=O)C1Oc2ccccc2NC1=O)C(=O)O (stereo partly specified)

System: not listed separately
Assay: Inhibition of Escherichia coli MurD

Row | IC50 | SMILES
13 | > 1000 µM | CCCCOc1cccc2c(S(=O)(=O)N[C@H](CCC(=O)O)C(=O)O)cccc12
14 | 239 µM | O=C(O)CC[C@@H](NS(=O)(=O)c1ccc2cc(OCc3ccccc3)ccc2c1)C(=O)O
15 | 132 µM | O=C(O)CC[C@@H](NS(=O)(=O)c1ccc2cc(OCCCc3ccccc3)ccc2c1)C(=O)O
16 | 400 µM | O=C(O)CC[C@@H](NS(=O)(=O)c1ccc2cc(OC3CCCC3)ccc2c1)C(=O)O
17 | > 1000 µM | CCCCOc1ccc2cc(CN[C@H](CCC(=O)O)C(=O)O)ccc2c1
18 | 180 µM | CCCCOc1ccc2ccc(S(=O)(=O)N[C@H](CCC(=O)O)C(=O)O)cc2c1
19 | > 2000 µM | CCCCOc1ccc2cc(S(=O)(=O)NCCCC(=O)O)ccc2c1
20 | 710 µM | CCCCOc1ccc2cc(S(=O)(=O)N[C@@H](CCC(=O)O)C(=O)O)ccc2c1
21 | 1720 µM | O=C(O)CC[C@@H](NS(=O)(=O)c1ccc(-c2ccccc2)cc1)C(=O)O
22 | > 1000 µM | CCCCOc1ccc(S(=O)(=O)N[C@H](CCC(=O)O)C(=O)O)c2ccccc12
23 | 630 µM | O=C(O)CC[C@@H](NS(=O)(=O)c1ccc2cc(OCC(=O)O)ccc2c1)C(=O)O
24 | > 2000 µM | CCCCOc1ccc2cc(S(=O)(=O)N[C@H](CCC(=O)OC)C(=O)OC)ccc2c1
25 | > 1000 µM | CCCCOc1ccc2cc(C(=O)N[C@H](CCC(=O)O)C(=O)O)ccc2c1
26 | 590 µM | COc1ccc2cc(S(=O)(=O)N[C@H](CCC(=O)O)C(=O)O)ccc2c1
27 | > 1000 µM | O=C(O)CCCOc1ccc2cc(S(=O)(=O)N[C@H](CCC(=O)O)C(=O)O)ccc2c1
28 | 305 µM | CCCOc1ccc2cc(S(=O)(=O)N[C@H](CCC(=O)O)C(=O)O)ccc2c1
29 | > 2000 µM | CCCCOc1ccc2cc(S(=O)(=O)NCC(=O)O)ccc2c1
30 | 810 µM | O=C(O)CC[C@@H](NS(=O)(=O)c1ccc2ccccc2c1)C(=O)O
31 | 192 µM | CCOC(=O)COc1ccc2cc(S(=O)(=O)N[C@H](CCC(=O)O)C(=O)O)ccc2c1
32 | 100 µM | COc1cc(C#N)ccc1COc1ccc2cc(S(=O)(=O)N[C@H](CCC(=O)O)C(=O)O)ccc2c1
33 | 176 µM | CCCCCCOc1ccc2cc(S(=O)(=O)N[C@H](CCC(=O)O)C(=O)O)ccc2c1
34 | > 1000 µM | CCCCOc1ccc2cc(S(=O)(=O)N(C)[C@H](CCC(=O)O)C(=O)O)ccc2c1
35 | > 2000 µM | C[C@@H](CS(=O)(=O)N[C@H](CCC(=O)O)C(=O)O)S(=O)(=O)c1ccc2ccccc2c1
36 | 280 µM | CCCCOc1ccc2cc(S(=O)(=O)N[C@H](CCC(=O)O)C(=O)O)ccc2c1
